These results are taken from ChEMBL document CHEMBL4359929, “Piperidine and piperazine inhibitors of fatty acid amide hydrolase targeting excitotoxic pathology” (Bioorg Med Chem, 2019).

The target in data set [1] is T1, Fatty-acid amide hydrolase 1 (Rattus norvegicus) (UniProt P97612).
T1 sequence (whole entry): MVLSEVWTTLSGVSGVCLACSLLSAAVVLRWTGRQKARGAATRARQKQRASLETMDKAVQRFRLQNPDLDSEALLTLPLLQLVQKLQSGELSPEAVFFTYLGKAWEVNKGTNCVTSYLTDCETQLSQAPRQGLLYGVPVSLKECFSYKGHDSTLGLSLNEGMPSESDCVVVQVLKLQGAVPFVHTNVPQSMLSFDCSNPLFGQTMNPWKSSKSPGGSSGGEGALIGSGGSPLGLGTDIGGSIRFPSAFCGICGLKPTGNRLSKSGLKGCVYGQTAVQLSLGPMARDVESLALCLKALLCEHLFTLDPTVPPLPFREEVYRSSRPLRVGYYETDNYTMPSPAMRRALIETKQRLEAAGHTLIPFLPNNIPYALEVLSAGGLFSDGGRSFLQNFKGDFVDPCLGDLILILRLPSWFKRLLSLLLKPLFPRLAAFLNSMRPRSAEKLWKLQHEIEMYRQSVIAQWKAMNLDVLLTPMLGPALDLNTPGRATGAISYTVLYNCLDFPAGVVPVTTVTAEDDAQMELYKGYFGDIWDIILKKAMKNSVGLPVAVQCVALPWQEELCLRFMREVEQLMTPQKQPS
The data set is described as follows: Inhibition of FAAH in rat brain membrane at 1 to 10 uM incubated for 30 mins followed by incubation with FP-Rh probe for 45 mins by ABPP assay. In kind it is cell membranes. The essentials:
(§1)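 Gel-based competitive ABPP on rat brain membrane homogenates (10 mg/mL protein). Compound at 1 and 10 μM or DMSO for 30 min at room temperature, then 10 μM rhodamine-tagged fluorophosphonate probe for 45 min at room temperature. FAAH was run with a reference FAAH inhibitor at 10 μM as positive control. Serine hydrolase labelling read by in-gel fluorescence.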

Data set [2] addresses T2, Monoacylglycerol lipase ABHD6 (Rattus norvegicus) (UniProt Q5XI64).
T2 sequence (whole entry): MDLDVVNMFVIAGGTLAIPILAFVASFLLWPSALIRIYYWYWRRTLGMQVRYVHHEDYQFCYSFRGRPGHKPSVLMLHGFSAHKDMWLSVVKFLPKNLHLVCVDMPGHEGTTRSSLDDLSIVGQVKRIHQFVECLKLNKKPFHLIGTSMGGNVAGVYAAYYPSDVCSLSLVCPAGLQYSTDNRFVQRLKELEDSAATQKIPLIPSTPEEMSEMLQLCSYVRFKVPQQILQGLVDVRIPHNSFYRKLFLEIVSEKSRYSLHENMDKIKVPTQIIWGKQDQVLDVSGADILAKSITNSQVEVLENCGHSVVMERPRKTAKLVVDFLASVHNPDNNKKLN
Nature of the data set: Inhibition of ABHD6 in rat brain membrane at 1 to 10 uM incubated for 30 mins followed by incubation with FP-Rh probe for 45 mins by ABPP assay. It is filed as cell membranes. In outline: as §1

Data set [3] can be described thus: Stability in rat liver microsomes assessed as half life. It is filed as ADME, Microsome. The essentials: (§2)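 Stability assessed as half-life in human, rat and mouse plasma and gastric fluid, and in human, rat and mouse liver microsomal preparations.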
Data set [4] can be described thus: Stability in mouse plasma assessed as half life. It is filed as ADME, cell-free. The essentials:
as §2

A short description of data set [5]: Stability in human gastric fluid assessed as half life. In kind it is ADME, tissue-based, Gastric juice. In outline: as §2
A short description of data set [6]: Stability in mouse gastric fluid assessed as half life. It is filed as ADME, tissue-based, Gastric juice. In outline:
as §2

Data set [7] has as its system Hippocampus. The data set is described as follows: Neuroprotective activity against Sprague-Dawley rat hippocampus assessed as decrease in KA-induced excitotoxicity by measuring increase in GluR1 level at 3 to 30 uM preincubated for 1 hr followed by KA stimulation for 2 hrs in continued presence of compound followed by KA wash out and then further incubation with compound for 24 hrs by immunoblot analysis. It is filed as functional, tissue-based. The essentials:
(§3)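 Sprague-Dawley rat hippocampal slices (400 μm, postnatal day 12) cultured 18–20 days at 37 °C, 5% CO2. Pretreated 60 min with 3–30 μM compound or 0.1% DMSO, then 60 μM kainic acid for 2 h with compound. Three washouts, then 24 h recovery with 30 μM compound. Harvested in groups of 7–9; GluR1, synaptophysin and synapsin IIb by immunoblot with optical density. Unpaired t-tests.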
In general terms: In western blotting, separated proteins are transferred to a membrane and probed.

The subject of data set [8] is Hippocampus. Nature of the data set: Neuroprotective activity against Sprague-Dawley rat hippocampus assessed as decrease in KA-induced excitotoxicity by measuring increase in syn IIb level at 3 to 30 uM preincubated for 1 hr followed by KA stimulation for 2 hrs in continued presence of compound followed by KA wash out and then further incubation with compound for 24 hrs by immunoblot analysis. In kind it is functional, tissue-based. The essentials: as §3

The subject of data set [9] is Hippocampus. Nature of the data set: Neuroprotective activity against Sprague-Dawley rat hippocampus assessed as decrease in KA-induced excitotoxicity by measuring increase in GluR1 level in dense neuropil at 3 to 30 uM preincubated for 1 hr followed by KA stimulation for 2 hrs in continued presence of compound followed by KA wash out and then further incubation with compound for 24 hrs by immunostaining analysis. In kind it is functional, tissue-based. In outline: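 Same hippocampal slice kainic acid protocol (60 μM, 2 h, after 1 h pretreatment; 24 h recovery with compound). Fixed hippocampal tissue from each treatment group immunostained with anti-GluR1 (1:200).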

For another data set, the species on record is Homo sapiens. The data set is described as follows: Selectivity ratio of IC50 for human full length ABHD6 expressed in Escherichia coli cells to IC50 for human recombinant MBP-tagged FAAH expressed in Escherichia coli cells by fluorescence based assay.
Data set [10] addresses Cannabinoid receptor 1 (Rattus norvegicus) (UniProt P20272). Nature of the data set: Displacement of [3H]CP55940 from CB1 receptor in rat brain by competition-equilibrium binding analysis. It is filed as tissue-based. The essentials: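 Rat brain membranes as CB1 source; competition-equilibrium binding against [3H]CP-55,940.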
Target sequence in this assay (P20272 whole entry): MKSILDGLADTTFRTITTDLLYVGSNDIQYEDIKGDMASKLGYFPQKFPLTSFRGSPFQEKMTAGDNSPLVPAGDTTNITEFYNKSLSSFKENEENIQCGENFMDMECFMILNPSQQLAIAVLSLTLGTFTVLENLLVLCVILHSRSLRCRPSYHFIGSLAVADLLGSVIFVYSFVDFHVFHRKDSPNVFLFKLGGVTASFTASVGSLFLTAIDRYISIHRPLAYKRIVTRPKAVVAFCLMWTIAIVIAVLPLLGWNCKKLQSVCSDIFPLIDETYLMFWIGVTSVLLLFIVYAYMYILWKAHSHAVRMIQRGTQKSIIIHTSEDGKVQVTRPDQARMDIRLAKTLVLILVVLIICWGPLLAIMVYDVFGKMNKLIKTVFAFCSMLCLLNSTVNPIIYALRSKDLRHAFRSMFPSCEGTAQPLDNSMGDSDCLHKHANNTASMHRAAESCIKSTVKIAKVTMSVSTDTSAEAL
Data set [11] addresses Cannabinoid receptor 2 (Mus musculus) (UniProt P47936). Nature of the data set: Displacement of [3H]CP55940 from mouse CB2 receptor expressed in HEK293 cells by competition-equilibrium binding analysis. In kind it is cell-based. In outline:
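HEK293 cell membranes expressing mouse or human CB2; competition-equilibrium binding against [3H]CP-55,940.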

The subject of data set [12] is Hippocampus. Nature of the data set: Neuroprotective activity against Sprague-Dawley rat hippocampus assessed as decrease in KA-induced excitotoxicity by measuring increase in syn protein level in dense neuropil at 3 to 30 uM preincubated for 1 hr followed by KA stimulation for 2 hrs in continued presence of compound followed by KA wash out and then further incubation with compound for 24 hrs by immunostaining analysis. It is filed as functional, tissue-based.

The species entered for a further data set is Rattus norvegicus. The data set is described as follows: Neuroprotective activity against Sprague-Dawley rat assessed as decrease in KA-induced seizure severity. In kind it is functional, organism-based.
The target of data set [13] is Cannabinoid receptor 1 (Rattus norvegicus) (UniProt P20272). The data set is described as follows: Displacement of [3H]CP55940 from CB1 receptor in rat brain by competition-equilibrium binding analysis. In general terms: Loss of bound radioactivity is the signal in a displacement assay; it reports binding, not function.
Target sequence in this assay (P20272 whole entry, looked up): as the sequence (P20272 whole entry) above

Activity calls are given as the source filed them. No cut-off for these calls is given here. A value given as a limit tells only on which side of the number the result lay.

Chain of Cannabinoid receptor 2 (Mus musculus) (P47936 whole entry): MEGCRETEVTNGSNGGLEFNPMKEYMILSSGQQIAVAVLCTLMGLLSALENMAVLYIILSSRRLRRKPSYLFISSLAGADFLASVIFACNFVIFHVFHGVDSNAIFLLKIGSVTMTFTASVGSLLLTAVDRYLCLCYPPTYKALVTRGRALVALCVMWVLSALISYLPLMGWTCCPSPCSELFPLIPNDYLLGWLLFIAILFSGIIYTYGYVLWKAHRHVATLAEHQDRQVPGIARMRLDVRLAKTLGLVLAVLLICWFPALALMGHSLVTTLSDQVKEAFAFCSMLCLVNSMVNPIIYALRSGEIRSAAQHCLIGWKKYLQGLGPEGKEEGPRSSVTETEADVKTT

Broadly, the inhibition is how much of the control response was suppressed. In general, half-life refers to how long it takes for the measured level to halve. Turning to `O=C(Oc1cccc(N2CCS(=O)(=O)CC2)c1)N1CCC(c2ccc(N3CCC3)cc2)CC1`, in [1], the inhibition turned out to be 100%. Moreover, the inhibition entry in [2] is “inactive”. In addition, the half-life in data set [3] was 0.25 to 0.417 h; in data set [4], above 1 h; in data set [5] it was above 1 h; in [6], above 1 h. Besides, the inhibition result with Hippocampus [7], with Hippocampus [8], with Hippocampus [9] and in the data set with Hippocampus [12] was “Active” each time. Besides, the Ratio IC50 in the data set listed under Homo sapiens was above 1000. Besides, the result in [10], in data set [11] and in data set [13] was inactive. Moreover, the result in the data set filed under Rattus norvegicus was Active.
As to `C[C@@H]1CN(c2ccc(F)cc2)CCN1C(=O)Oc1cccc(N2CCS(=O)(=O)CC2)c1`, in data set [1], the inhibition is 100%. Also, in data set [2], the inhibition result is “inactive”. The half-life in data set [3] was 0.25 to 0.417 h; in data set [4], above 1 h; in [5], above 1 h; in data set [6], above 1 h. The inhibition entry with Hippocampus [7] and with Hippocampus [8] was “Active” each time. In addition, the Ratio IC50 in the data set filed under Homo sapiens was above 1000. In addition, the outcome in data set [10], in data set [11] and in data set [13] was inactive.
